# From PubChem
# Beta cell apopt = blocks beta cell apoptosis; actives 0.8% (n = 300,000); protection from apoptosis, % (no concentration beside the values); INS-1E cytokine-induced death, ATP luminescence, 48 h; percent of positive-control rescue, neutral wells zero;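 active = Every replicate reaches about 75%, or at least half do and their mean reaches it too, limit read from the data; inconclusive = At least half of replicates reach the limit but their mean does not; inactive = Under half of replicates reach the limit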;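 also: 0% = cytokine-treated negative control wells and 100% = positive control rescue; higher means more ATP so stronger rescue from cytokine killing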
# SKKanGAS inh = blocks kanamycin growth of S. pyogenes SKKanGAS strain | BacTiter-Glo, 6 h | inhibition, % at 7.5 µM | actives 1.3% (n = 300,000);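 active = mean replicate score, as percent of positive control median, at least 50; inconclusive = mean below 50 but one replicate at or above 50; inactive = mean and every replicate below 50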;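 also: strain carries kanamycin resistance gene driven by streptokinase promoter and grows in 40 µg/ml kanamycin; loss of luminescence reflects streptokinase promoter inhibition or plain growth inhibition; 0% = median of DMSO wells and 100% = positive control at its reference dose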
# PfHsp90 set2 = inhibits growth of yeast expressing Plasmodium falciparum Hsp90. S. cerevisiae expressing PfHsp90, BacTiter-Glo ATP, 48 h; yeast lacking PDR1 and PDR3 efflux regulators. inhibition, % at 9.4 µM. actives 0.32% (n = 310,000). AID 504621;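 active = every replicate shows inhibition above about 80%, whatever the replicate mean, limit read from the data; inconclusive = mean inhibition reaches the set limit but some replicate falls short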;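 also: 0% = DMSO neutral controls and 100% = 20 µM radicicol positive controls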
# CSC inhib = blocks cancer stem cells; cancer stem cell-like cells viability, luminescence; inhibition, % at 7.5 µM; actives 1.1% (n = 300,000); AID 2717; in the data active = inhibition above about 75%; inconclusive = no clear call, values can overlap the other calls; tested in HMLE shEcad cells
# T cruzi inh = blocks replication of Trypanosoma cruzi; AID 1885; actives 1.4% (n = 300,000); T. cruzi beta-gal in NIH3T3, luminescence, 90 h; inhibition, % (no concentration beside the values);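 active = mean inhibition across valid replicates above about 55%, limit read from the data; inconclusive = mean below that limit but half or more replicates reach it; inactive = mean below it, under half of replicates reach it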;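 also: signal also drops with host cell toxicity which is not excluded here; 0% = plate median of DMSO wells and 100% = zero luminescence signal; higher percent means less beta-gal luminescence so fewer parasites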
#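 System – NIH/3T3 host cells with β-galactosidase reporter T. cruzi · Doses – single 50 nL compound addition per well in DMSO · Reagent – 5000 T. cruzi trypomastigotes/well · Medium – Low-serum DMEM with 2% FBS · Timing – ≥90 h infection period, 3 h prior cell attachment · Evaluation – parasite load inhibition, % · Technique – GalScreen luminescence, 60 min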
# HIF activator = HIF pathway transcriptional activation; U2OS HRE-luciferase reporter, luminescence; normalized: DMSO 0%, desferrioxamine 100%; activation, % at 7.5 µM (by protocol); AID 1910; actives 0.32% (n = 300,000);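 active = mean activation of at least 10% of the iron chelator positive control signal, with at least half of replicates also reaching 10%; inconclusive = mean and replicate majority disagree about reaching 10%; inactive = mean and most replicates under 10%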
# Starred values were filed as active, the others as inactive; ? = inconclusive; . = no result shown. Only some compounds are listed: those with a hit (about 3.6% of all), similar ones and a draw of the others.
SMILES,Beta cell apopt,SKKanGAS inh,PfHsp90 set2,CSC inhib,T cruzi inh,HIF activator
CC(=NNc1nc2ccccc2s1)c1ncccn1,.,.,115*,.,.,.
Clc1ccc(C[n+]2cc(-c3ccccc3)n3c2CCC3)cc1Cl,17,-6,7,-4,59*,0
O=C(Cn1cnc2cc([N+](=O)[O-])ccc2c1=O)Nc1ccc2c(c1)OCO2,-4,-13,-8,-7,55*,0
CC(=O)c1ccc(Oc2cc(-c3ccccc3)nc(-c3ccccc3)n2)cc1,14,-1,-8,20,0,.
Fc1ccccc1-c1ccc(/C=N/Nc2nc3ccccc3[nH]2)o1,18,.,27,16,29,2
CCCCNc1nc(N(C)c2ccccc2)nc(-n2ccnc2)n1,12,18,-46,-16,61*,-1
CCC(C)(C)c1nnc(NC(=O)C2CCN(C(=O)c3ccco3)CC2)s1,-9,22,-54,.,-12,27*
O=C(Nc1ccc(S(=O)(=O)Nc2ncccn2)cc1)c1cccc(S(=O)(=O)N2CCCC2)c1,0,-14,5,-10,-12,0
O=C(COc1ccccc1)N1CCN(c2nnc(-c3ccccc3)c3ccccc23)CC1,14,12,.,-6,55*,0
O=C(Nc1ccc([N+](=O)[O-])cn1)c1cc(-c2cccc(Br)c2)nc2ccccc12,10,5,-14,.,53,-21
O=C(NCc1ccccc1Cl)C1CCCN1S(=O)(=O)c1ccccc1F (centres undefined),.,-1,6,-1,-4,0
N#Cc1cc(-c2ccc(Cl)cc2)cnc1Sc1ccccc1,4,12,24,-5,56*,0
NCCS(=O)(=O)NC1CCCCC1,-2,66*,-17,-1,-6,0
Cc1ccc(CC(=O)c2ccc(Cl)cc2)cc1,-11,2,5,-7,-18,3
COc1cc(OC)cc(C(=O)NCC(=O)NCc2ccccn2)c1,-2,.,-6,-10,.,.
O=C(O)c1ccc(CSc2nc(-c3ccc(Cl)cc3)cc(C(F)(F)F)n2)cc1,-2,52*,-5,?,-24,.
CC1CN(CCCCOc2cccc(Oc3ccccc3)c2)CC(C)O1 (centres undefined),-2,0,21,195*,56*,-1
O=C(NS(=O)(=O)N1CCCC1)C1=C(N2CCCC2)COC1=O,-1,.,4,-7,.,.
O=C(COC(=O)c1ccccc1C(=O)c1ccc(Cl)c([N+](=O)[O-])c1)NC1CC1,-10,2,-2,25,63*,-1
CSc1nc(N2CCN(c3ccccc3)CC2)cc(N2CCN(c3ccccc3)CC2)n1,7,1,-11,2,19,0
OCC1(CCc2ccccc2)CCN(Cc2cc(F)ccc2-n2cccn2)CC1,-2,-5,3,0,17,3
Clc1ccc(C2C3=C(Nc4ncnn42)c2ccccc2CC3)cc1 (centres undefined),-7,70*,.,-3,4,1
COc1ccc(/C=C2\SC(=S)N(CCC(=O)NCCCn3ccnc3)C2=O)cc1,-14,-2,-15,28,-7,-1
Cc1nnc(NC(=O)c2ccc3ccccc3n2)s1,1,2,0,-5,-3,5
c1ccc(CNc2nc(-c3cccs3)nc3ccccc23)nc1,-4,16,0,-8,19,0
SMILES,Beta cell apopt,SKKanGAS inh,PfHsp90 set2,CSC inhib,T cruzi inh,HIF activator
ON=C1c2cc(OCCN3CCCCC3)ccc2-c2ccc(OCCN3CCCCC3)cc21,14,-2,20,-15,61*,16*
C[C@H]1c2cccc(O)c2C(O)=C2C(=O)[C@]3(O)C(O)=C(C(N)=O)C(=O)[C@@H](N(C)C)[C@@H]3[C@@H](O)[C@@H]21,-2,97*,9,-5,-23,0
CC(C)NC(=S)NC(c1ccccc1)(c1ccccc1)c1ccccc1,112*,81*,-6,25,55*,-15
CNS(=O)(=O)c1cccc(C(=O)OCC(=O)N2CC(C)OC(C)C2)c1 (centres undefined),1,6,-57,2,-7,0
N#CCSc1n[nH]c2nc3c(c(=O)n12)C1(CCCC1)Cc1ccccc1-3,-9,41,11,22,-4,0
Nc1ccccc1-c1nnn(CC(=O)Nc2ccc3c(c2)OCCO3)n1,.,-2,18,.,9,0
CO/N=C(\C(=O)N[C@@H]1C(=O)N2C(C(=O)O)=C(COC(N)=O)CS[C@H]12)c1ccco1,-10,102*,14,-7,-13,0
CC/C(=N\NC(=S)Nc1cccc(C)c1)c1ccccc1,17,62*,-31,12,44,0
COc1cccc(C2c3[nH]c4ccccc4c3CCN2Cc2cccn2-c2ncccn2)c1 (centres undefined),4,-2,22,8,50,0
Cc1nc2c(C)cccc2cc1C(=O)N/N=C/c1cccnc1,4,3,-1,0,-5,0
CC(C)C(C)NC(=O)COC(=O)c1cccc(C(=O)OCC(=O)NC(C)C(C)C)n1 (centres undefined),-4,.,20,18,-3,0
OC(COc1ccc2ccccc2c1Br)Cn1ccnc1 (centres undefined),-1,6,-7,-9,63*,1
COc1cc(N2N=C(c3ccccc3)CC2c2ccccc2)c(C=O)cc1C=O (centres undefined),-4,55*,11,3,7,1
CC(C)(C)c1ccc(OCC(=O)Nc2ccc(C(=O)Nc3ccccc3C(=O)O)cc2)cc1,-5,83*,0,34,-5,0
CCN(CC)S(=O)(=O)c1ccc2c(c1)c(=O)c(C(=O)NCCN(C)CCc1ccccc1)cn2C,.,1,-20,-8,56*,0
O=C1N/C(=N\N=C\c2cccs2)SC1Cc1ccc(Cl)c(Cl)c1 (centres undefined),-1,56*,31,27,45,0
CC[C@@]1(C(=O)OC)N[C@H](CN(C)S(=O)(=O)c2ccccc2)[C@@H]2C(=O)N(C)C(=O)[C@@H]21,.,.,2,.,.,.
O=C(Nc1cccc(F)c1)N1CC=C(c2ccc(Cl)cc2)CC1,.,13,10,20,55*,-1
Cc1nn(-c2ccccc2)c(N)c1N=Nc1ccccc1,.,12,0,34,2,6
CC(C)OC(=O)c1cn(-c2ccccc2)nc1-c1ccco1,0,12,-1,15,56*,1
CC(C)NC(=O)CS(=O)(=O)c1ccccc1,0,0,-11,2,-11,0
COc1ccccc1CN1CC(C(=O)NCCN(C)CCc2ccccc2)CCC1=O (centres undefined),-6,4,-7,-9,60*,0
